Shown are actives, neighbours in structure and some others; about 9.2% of the full set was active somewhere.
ERa coact pot: enhancers of ERα–SRC-1 coactivator binding, primary screen, biochemical, TR-FRET, ERα LBD, low estradiol; Estrogen receptor (Homo sapiens), P03372; TR-FRET ERalpha-LBD/SRC-Cy5 coactivator binding, 2 h; 100 = basal binding, no effect; coactivator binding (% of control), % at 25.6 µM; 1.3% of 86,000 active; in the data active means activity above about 200%;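 further: binding measured in presence of low estradiol as agonist stimulus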
Target sequence (P03372 whole entry, looked up, the tested form may be a part): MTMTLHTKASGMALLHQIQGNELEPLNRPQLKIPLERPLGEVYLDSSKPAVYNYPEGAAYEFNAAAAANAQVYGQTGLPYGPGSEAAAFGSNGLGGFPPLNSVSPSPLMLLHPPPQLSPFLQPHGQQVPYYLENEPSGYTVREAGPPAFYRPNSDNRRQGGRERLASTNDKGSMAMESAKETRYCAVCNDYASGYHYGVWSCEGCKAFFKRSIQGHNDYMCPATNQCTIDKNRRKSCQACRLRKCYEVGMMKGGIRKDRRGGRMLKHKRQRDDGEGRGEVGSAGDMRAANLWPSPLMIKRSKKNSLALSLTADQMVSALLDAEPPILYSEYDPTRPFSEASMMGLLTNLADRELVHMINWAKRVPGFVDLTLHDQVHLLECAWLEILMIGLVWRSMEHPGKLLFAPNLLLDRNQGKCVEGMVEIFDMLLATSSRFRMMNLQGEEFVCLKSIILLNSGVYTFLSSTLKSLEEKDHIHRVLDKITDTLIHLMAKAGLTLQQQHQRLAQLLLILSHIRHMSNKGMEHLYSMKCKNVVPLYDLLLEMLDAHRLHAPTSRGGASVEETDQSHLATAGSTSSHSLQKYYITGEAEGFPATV
ERb SRC1 inh: inhibitors of ERβ-SRC1 coactivator interaction, primary screen, biochemical, TR-FRET, ERβ LBD, SRC-1 peptide | Estrogen receptor beta (Homo sapiens), Q92731 | TR-FRET ER-beta LBD / SRC1-Cy5 peptide binding; receptor agonist-loaded with 1 µM estradiol | inhibition, % at 25.6 µM | 1.3% of 86,000 active | AID 633, 2007;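 active means compounds whose percent inhibition of the receptor-coactivator binding signal exceeds about 50% in the single-dose screen, limit read from the data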
HUVEC inhibit: inhibitors of HUVEC proliferation, primary screen, cell-based, 384-well | viability, % at 10 µM (by protocol) | 1.1% of 86,000 active | CellTiter-Glo luminescence, 72 h; stronger effect = lower value | AID 648, 2007;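 active means viability at or below 30%; inactive means viability above 30%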
ERa SRC1 inh: ERα–SRC-1 coactivator interaction inhibitors, primary screen, biochemical, TR-FRET, ERα LBD, estradiol-bound; TR-FRET ER-alpha LBD / SRC-1 peptide; 1.7% of 86,000 active; inhibition, % at 25.6 µM; Estrogen receptor (Homo sapiens), P03372; AID 629, 2007; in the data active means inhibition above about 50%
H69AR inhibit: proliferation blockers of H69AR lung cancer cells, primary screen, cell-based, human, 86K library | H69AR lung tumor viability, ATP luminescence, 72 h; stronger effect = lower value | viability, % at 10 µM | 6% of 85,000 active | AID 598, 2007;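 active means viability at or below 40%; inactive means viability above 40%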;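 further: multidrug resistant small cell line overexpressing MRP-1 efflux transporter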
Lung fibro prol: antiproliferative effect on LL 47 fibroblasts – human, LL 47 cells, CellTiter-Glo luminescence, primary screen; LL 47 human lung fibroblast viability, ATP luminescence; stronger effect = lower value; AID 719, 2007; 1.1% of 85,000 active; viability, % at 10 µM;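 active means viability at or below 50% in the single dose screen; inactive means viability above 50%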;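 further: compound exposure lasted 72 h before the ATP readout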
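test system = LL 47 human lung fibroblasts | amount = 1,150 fibroblasts seeded per well | medium = 15% FBS in IMEM | times = overnight cell rest, 72 h compound treatment at 37 °C | measured by = CellTiter-Glo luminescence measuring cellular ATP | read-out = viability percentage against median untreated-cell control | benchmarks = cell-only wells, no compound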
Hits are given with their value; 0 = inactive; - = not tested or not shown; [ ] = remark or other dose.

SMILES	ERa coact pot	ERb SRC1 inh	HUVEC inhibit	ERa SRC1 inh	H69AR inhibit	Lung fibro prol
CCOC(=O)C1CCCN(C(=O)c2sc3nc(-c4ccc(F)cc4)cn3c2C)C1 (configuration not stated)	0	0	0	0	0	0
O=C(Nc1ccc2oc(-c3ccncc3)nc2c1)c1c(F)c(F)c(F)c(F)c1F	266	0	0	0	0	-
CC(Oc1ccc(Cl)cc1Cl)C(=O)Nc1cccnc1 (configuration not stated)	0	0	0	0	0	0
O=C(CN1CCCC1=O)NC1(C(F)(F)F)NC(=O)N(Cc2ccccc2)C1=O (configuration not stated)	0	0	0	0	0	0
CCOC(=O)c1cnn2c(C(F)(F)F)cc(-c3ccccc3)nc12	0	0	0	0	0	0
O=C(NCCc1ccccc1)c1cc2ncc(Br)cn2n1	0	77[fluorescence artefact?]	0	77[fluorescence artefact?]	0	0
CCc1ccccc1NS(=O)(=O)c1ccc2[nH]cc(C(=O)NCc3ccco3)c(=O)c2c1	277[fluorescence artefact?]	0	28	0	0	0
COC(=O)c1c(NC(=O)c2nc3ncccn3n2)sc(C(=O)N(C)C)c1C	0	0	0	0	0	0
Cc1ccc(CNc2nc3ccccc3n3nnnc23)cc1	209[fluorescence artefact?]	0	0	51	30	0
C=CCNC(=O)c1ccc2c(c1)nnn2C	0	0	0	0	0	0
O=C(NCc1cccc(F)c1)c1noc2c1CCCC2	0	0	0	0	39.8	0
COc1ccc(OC)c(-c2csc(N(Cc3ccco3)C(=O)c3cccs3)n2)c1	0	0	0	0	8.8	0
COc1cccc(C(=O)Cn2c(=O)n(CC3CCCO3)c(=O)c3ccccc32)c1 (configuration not stated)	0	0	0	0	0	0
Oc1ccc(CNc2ccccc2F)c2cccnc12	0	62.1[fluorescence artefact?]	0	0	27.7	0
CCc1cc2c(=O)c(-c3nc4ccccc4[nH]3)coc2c(CN2CCCC(C)C2)c1O (configuration not stated)	0	0	0	0	0	0
Oc1ccc(Nc2nc(-c3ccc4ccccc4c3)cs2)cc1	0	0	0	0	19.2	46.9
O=c1[nH]c2ccccc2c(=O)n1Cc1ccco1	0	62.8	0	0	0	0
COC(=O)c1ccc(NC(=O)c2sc3nc(-c4ccccc4)cn3c2C)cc1	537[fluorescence artefact?]	0	0	0	37	0
CC1C2=C(CCCC2=O)N(c2cccc3ccccc23)C2=C1C(=O)CCC2	0	0	0	0	0	0
CCc1nnc(NC(=O)CSc2nc3cccnc3n2C2CCCCC2)s1	0	0	0	0	0	0
O=C(Nc1ccc([N+](=O)[O-])cc1)/C(=C/c1cccc([N+](=O)[O-])c1)NC(=O)C1CCCCC1	0	0	0	0	0	0
CCOCCOc1nc2c(c(=O)n(C)c(=O)n2C)n1Cc1ccc(C)cc1	0	0	0	0	0	0
O=C(CSc1nnc(-c2cc(-c3cccs3)nc3ccccc23)o1)NC1CCCCC1	0	0	0	0	23	0
S=C(Nc1ccccn1)c1ccccn1	0	0	0	0	1.3	0
Cn1c(-c2ccc3c(c2)OCO3)cnc1NC(=O)CCC(=O)NCCc1ccccc1	0	0	0	0	0	0
Cc1ccc2cccc(S(=O)(=O)Nc3ccc4c(c3)OCO4)c2n1	0	75[fluorescence artefact?]	0	83[fluorescence artefact?]	0	0
CCOc1cc(C(=O)CSc2nnc(CNc3ccc(Cl)cc3)o2)ccc1NC(=O)CC	0	0	1.7	0	0.2	0
CCOC(=O)C(CC)n1nc(C)n2c(cc3sccc32)c1=O (configuration not stated)	0	0	0	0	0	0
Cc1ccc(C)c(NC(=S)c2ccccn2)c1	0	0	0	0	2.7	0

Assay outcomes: PubChem BioAssay, several laboratories
